Results from ChEMBL document CHEMBL1122582, “Pyridonecarboxylic acids as antibacterial agents. 2. Synthesis and structure-activity relationships of 1,6,7-trisubstituted 1,4-dihydro-4-oxo-1,8-naphthyridine-3-carboxylic acids, including enoxacin, a new antibacterial agent” (J Med Chem, 1984).
In brackets after ≈: the same amount, converted by molar mass.

Key:
Format in all cases: functional
Escherichia coli [1] = assay: Antibacterial activity against Escherichia coli NIHJ JC-2
How it was run: (§1)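 Twofold agar dilution on Mueller-Hinton agar (pH 7.4). Inocula of approximately 10⁶ colony-forming units; growth read after 20-h incubation at 37 °C. MIC is given in micrograms per milliliter.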

Pseudomonas aeruginosa [2] = assay: Antibacterial activity against Pseudomonas aeruginosa Tsuchijima; how it was run: as §1
Staphylococcus aureus [3] = assay: Antibacterial activity against Staphylococcus aureus 209PJC-1; how it was run: as §1
Escherichia coli [4] = assay: Median effective dose against Escherichia coli P-5101 causing systemic infections
How it was run: (§2)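 Male Std-ddY mice (20 ± 2 g), groups of 10 or more, infected ip with E. coli P-5101 (9×10^6 cells). Compounds were suspended in 0.2% sodium carboxymethylcellulose and dosed orally at 0 and 6 h postinfection. Survival was scored after 1 week and the ED50 derived in mg/kg.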

Pseudomonas aeruginosa [5] = assay: Median effective dose against Pseudomonas aeruginosa 12 causing systemic infections
How it was run: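 Male Std-ddY mice (20 ± 2 g), groups of 10 or more, infected ip with P. aeruginosa 12 (4×10^3 cells). Compounds were suspended in 0.2% sodium carboxymethylcellulose and given orally at 0 and 6 h postinfection. Survival was scored after 1 week and the ED50 derived in mg/kg.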

Escherichia coli [6] = assay: Median effective dose against Escherichia coli P-5101 causing systemic infections.; how it was run: as §2
Staphylococcus aureus [7] = assay: Median effective dose against Staphylococcus aureus 50774 causing systemic infections
How it was run: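 Systemic infection given iv with S. aureus 50774 (5×10^8 cells) to male Std-ddY mice (20 ± 2 g), 10 or more per group. Oral dosing of compound suspended in 0.2% sodium carboxymethylcellulose at 0 and 6 h postinfection. ED50 in mg/kg from survival scored after 2 weeks.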

| Compound | MIC (Escherichia coli [1]) [µg/mL] | MIC (Pseudomonas aeruginosa [2]) [µg/mL] | MIC (Staphylococcus aureus [3]) [µg/mL] | ED50 (Escherichia coli [4]) [mg/kg] | ED50 (Pseudomonas aeruginosa [5]) [mg/kg] | ED50 (Escherichia coli [6]) [mg/kg] | ED50 (Staphylococcus aureus [7]) [mg/kg] |
| --- | --- | --- | --- | --- | --- | --- | --- |
| CCn1cc(C(=O)O)c(=O)c2cc(F)c(N)nc21 | 1.56 (≈ 6.21 µM) | 50 (≈ 199 µM) | > 100 | – | – | – | – |
| CCn1cc(C(=O)O)c(=O)c2cc([N+](=O)[O-])c(N3CCN(C)CC3)nc21 | 3.13 (≈ 8.66 µM) | 50 (≈ 138 µM) | 12.5 (≈ 34.6 µM) | – | – | – | – |
| CCCCN1CCN(c2nc3c(cc2F)c(=O)c(C(=O)O)cn3CC)CC1 | 3.13 (≈ 8.31 µM) | 25 (≈ 66.4 µM) | 3.13 (≈ 8.31 µM) | – | – | – | – |
| CCn1cc(C(=O)O)c(=O)c2cc([N+](=O)[O-])c(N3CCNCC3)nc21 | 6.25 (≈ 18 µM) | 25 (≈ 72 µM) | 6.25 (≈ 18 µM) | – | – | – | – |
| CCn1cc(C(=O)O)c(=O)c2ccc(N3CCCC3)nc21 | 25 (≈ 87 µM) | > 100 | 12.5 (≈ 43.5 µM) | – | – | – | – |
| CCn1cc(C(=O)O)c(=O)c2cc(C#N)c(N3CCNCC3)nc21 | 1.56 (≈ 4.77 µM) | 6.25 (≈ 19.1 µM) | 6.25 (≈ 19.1 µM) | – | – | – | – |
| O=C(O)c1cn(CCF)c2nc(N3CCNCC3)c(F)cc2c1=O | 0.2 (≈ 0.591 µM) | 0.78 (≈ 2.31 µM) | 0.39 (≈ 1.15 µM) | – | – | – | – |
| CCn1cc(C(=O)O)c(=O)c2cnc(N3CCNCC3)nc21 [PIPEMIDIC ACID] | – | 6.25 (≈ 20.6 µM) | 6.25 (≈ 20.6 µM) | 12.8 | 70.8 | – | – |
| CCn1cc(C(=O)O)c(=O)c2cc(C#N)c(N3CCN(C)CC3)nc21 | 1.56 (≈ 4.57 µM) | 12.5 (≈ 36.6 µM) | 12.5 (≈ 36.6 µM) | – | – | – | – |
| CCn1cc(C(=O)O)c(=O)c2cc(F)c(NCCN)nc21 | 6.25 (≈ 21.2 µM) | 50 (≈ 170 µM) | 25 (≈ 85 µM) | – | – | – | – |
| CCn1cc(C(=O)O)c(=O)c2cc(F)c(N3CCN(Cc4ccccc4)CC3)nc21 | 6.25 (≈ 15.2 µM) | 12.5 (≈ 30.5 µM) | 0.78 (≈ 1.9 µM) | – | – | – | – |
| CCn1cc(C(=O)O)c(=O)c2ccc(C)nc21 [NALIDIXIC ACID] | 1.56 (≈ 6.72 µM) | 50 (≈ 215 µM) | – | – | – | – | – |
| CCn1cc(C(=O)O)c(=O)c2cc(Cl)c(N3CCN(C)CC3)nc21 | 1.56 (≈ 4.45 µM) | 12.5 (≈ 35.6 µM) | 6.25 (≈ 17.8 µM) | – | – | – | – |
| CN1CCN(c2nc3c(cc2F)c(=O)c(C(=O)O)cn3CCF)CC1 | 0.2 (≈ 0.568 µM) | 1.56 (≈ 4.43 µM) | 0.78 (≈ 2.21 µM) | – | – | – | – |
| CCn1cc(C(=O)O)c(=O)c2cc(N)c(N3CCN(C)CC3)nc21 | 1.56 (≈ 4.71 µM) | 12.5 (≈ 37.7 µM) | 25 (≈ 75.4 µM) | – | – | – | – |
| CCn1cc(C(=O)O)c(=O)c2cc(N)c(N3CCNCC3)nc21 | 3.13 (≈ 9.86 µM) | 6.25 (≈ 19.7 µM) | > 100 | – | – | – | – |
| C=Cn1cc(C(=O)O)c(=O)c2cc(F)c(N3CCN(C)CC3)nc21 | 0.2 (≈ 0.602 µM) | 0.78 (≈ 2.35 µM) | 3.13 (≈ 9.42 µM) | – | 3.7 | 1.1 | 10.5 |
| CCn1cc(C(=O)O)c(=O)c2ccc(N3CCN(C)CC3)nc21 | 6.25 (≈ 19.8 µM) | 25 (≈ 79 µM) | 25 (≈ 79 µM) | – | – | – | – |
| O=C(O)c1cn(C(F)F)c2nc(N3CCNCC3)c(F)cc2c1=O | 0.78 (≈ 2.28 µM) | 6.25 (≈ 18.3 µM) | 6.25 (≈ 18.3 µM) | – | – | – | – |
| CCC(C)N1CCN(c2nc3c(cc2F)c(=O)c(C(=O)O)cn3CC)CC1 (configuration not stated) | 3.13 (≈ 8.31 µM) | 25 (≈ 66.4 µM) | 1.56 (≈ 4.14 µM) | – | – | – | – |
| CCn1cc(C(=O)O)c(=O)c2cc(F)c(N3CCN(c4ccccc4)CC3)nc21 | 12.5 (≈ 31.5 µM) | > 100 | 6.25 (≈ 15.8 µM) | – | – | – | – |

Second part, led by results:

| MIC (Escherichia coli [1]) [µg/mL] | MIC (Pseudomonas aeruginosa [2]) [µg/mL] | MIC (Staphylococcus aureus [3]) [µg/mL] | Compound | ED50 (Escherichia coli [4]) [mg/kg] | ED50 (Pseudomonas aeruginosa [5]) [mg/kg] | ED50 (Escherichia coli [6]) [mg/kg] | ED50 (Staphylococcus aureus [7]) [mg/kg] |
| --- | --- | --- | --- | --- | --- | --- | --- |
| > 100 | > 100 | > 100 | CCn1cc(C(=O)O)c(=O)c2cc(N)c(N3CCCC3)nc21 | – | – | – | – |
| 0.2 (≈ 0.624 µM) | 0.78 (≈ 2.44 µM) | 0.78 (≈ 2.44 µM) | CCn1cc(C(=O)O)c(=O)c2cc(F)c(N3CCNCC3)nc21 [ENOXACIN] | – | – | – | – |
| > 100 | > 100 | 12.5 (≈ 38.8 µM) | CCn1cc(C(=O)O)c(=O)c2cc(Cl)c(N3CCCC3)nc21 | – | – | – | – |
| 100 (≈ 301 µM) | > 100 | 25 (≈ 75.2 µM) | CCn1cc(C(=O)O)c(=O)c2cc([N+](=O)[O-])c(N3CCCC3)nc21 | – | – | – | – |
| 3.13 (≈ 9.74 µM) | 6.25 (≈ 19.5 µM) | 1.56 (≈ 4.86 µM) | CCn1cc(C(=O)O)c(=O)c2cc(F)c(N3CCOCC3)nc21 | – | – | – | – |
| 3.13 (≈ 9.28 µM) | 12.5 (≈ 37.1 µM) | 1.56 (≈ 4.62 µM) | CCn1cc(C(=O)O)c(=O)c2cc(F)c(N3CCSCC3)nc21 | – | – | – | – |
| 1.56 (≈ 5.11 µM) | 3.13 (≈ 10.3 µM) | 0.39 (≈ 1.28 µM) | CCn1cc(C(=O)O)c(=O)c2cc(F)c(N3CCCC3)nc21 | – | – | – | – |
| 0.78 (≈ 2.33 µM) | 1.56 (≈ 4.67 µM) | 1.56 (≈ 4.67 µM) | CCn1cc(C(=O)O)c(=O)c2cc(F)c(N3CCCNCC3)nc21 | – | – | – | – |
| 6.25 (≈ 19.6 µM) | 12.5 (≈ 39.1 µM) | 0.78 (≈ 2.44 µM) | CCn1cc(C(=O)O)c(=O)c2cc(F)c(N3CCCCC3)nc21 | – | – | – | – |
| 0.78 (≈ 2.33 µM) | 12.5 (≈ 37.4 µM) | 6.25 (≈ 18.7 µM) | CCn1cc(C(=O)O)c(=O)c2cc(F)c(N3CCNC(=O)C3)nc21 | – | – | – | – |
| 1.56 (≈ 4.48 µM) | 12.5 (≈ 35.9 µM) | 3.13 (≈ 8.99 µM) | CCn1cc(C(=O)O)c(=O)c2cc(F)c(N3CCN(C=O)CC3)nc21 | – | – | – | – |
| 25 (≈ 72 µM) | > 100 | 12.5 (≈ 36 µM) | CCn1cc(C(=O)O)c(=O)c2cc(F)c(N3CCCCCCC3)nc21 | – | – | – | – |
| 6.25 (≈ 18.7 µM) | 50 (≈ 150 µM) | 3.13 (≈ 9.39 µM) | CCn1cc(C(=O)O)c(=O)c2cc(F)c(N3CCCCCC3)nc21 | – | – | – | – |
| 1.56 (≈ 4.3 µM) | 12.5 (≈ 34.5 µM) | 1.56 (≈ 4.3 µM) | CCCN1CCN(c2nc3c(cc2F)c(=O)c(C(=O)O)cn3CC)CC1 | – | – | – | – |
| 3.13 (≈ 8.64 µM) | 50 (≈ 138 µM) | 3.13 (≈ 8.64 µM) | CCn1cc(C(=O)O)c(=O)c2cc(F)c(N3CCN(C(C)=O)CC3)nc21 | – | – | – | – |
| 12.5 (≈ 40 µM) | 25 (≈ 80 µM) | 3.13 (≈ 10 µM) | CCn1cc(C(=O)O)c(=O)c2cc(C#N)c(N3CCCC3)nc21 | – | – | – | – |
| 0.78 (≈ 2.24 µM) | 3.13 (≈ 8.98 µM) | 0.78 (≈ 2.24 µM) | CCN1CCN(c2nc3c(cc2F)c(=O)c(C(=O)O)cn3CC)CC1 | – | – | – | – |
